GPR7 antag = antagonists of human GPR7 (neuropeptides B/W receptor 1); P48145; GPR7-expressing cells, fluorescence antagonist assay; inhibition, % at 4.4 µM; 290,000 tested, 1.1% active; AID 1861; in the data active = inhibition above about 16%, passing the limit was not always enough;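 note: cells stimulated with the agonist NPW; 0% = agonist with vehicle and 100% = vehicle without agonist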
CHO parental Ca = counter-screen for OX1R antagonists: effect in parental CHO cells. parental CHO-K1, ATP-induced calcium, Fluo-8 fluorescence. inhibition, % at 5.6 µM. 330,000 tested, 0.63% active;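 active = inhibition above that plate's mean sample inhibition plus 3 SD, cut at about 26% in these data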;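 note: 0% = ATP-challenged DMSO wells and 100% = DMSO wells without ATP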
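Assay system – parental CHO cells · Reagent – ATP stimulus · Detection – intracellular calcium via Fluo-8 no-wash fluorescent dye · Evaluation – percent inhibition of ATP-evoked calcium rise, normalized to controls · Controls – ATP wells versus no-ATP DMSO wells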
MPTP block = permeability transition pore inhibition. isolated mouse mitochondria, Ca2+ swelling absorbance, 30 min. AID 602449. 360,000 tested, 1.4% active. inhibition, % at 10 µM;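 active = inhibition of 50% or more, scaled per plate between neutral and stimulator controls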;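 note: 0% = DMSO wells given calcium and 100% = 1 mM EGTA wells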
OX1R antag-1 = OX1R (human) antagonism; O43613; OX1R-expressing cells, FRET antagonist read-out; inhibition, % at 6.6 µM; 330,000 tested, 1.8% active; in the data active = inhibition mostly above about 38%, no sharp cut-off; inactive = mostly below about 40%;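 note: 0% = agonist challenge alone and 100% = reference antagonist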
Target sequence (O43613 whole entry, looked up): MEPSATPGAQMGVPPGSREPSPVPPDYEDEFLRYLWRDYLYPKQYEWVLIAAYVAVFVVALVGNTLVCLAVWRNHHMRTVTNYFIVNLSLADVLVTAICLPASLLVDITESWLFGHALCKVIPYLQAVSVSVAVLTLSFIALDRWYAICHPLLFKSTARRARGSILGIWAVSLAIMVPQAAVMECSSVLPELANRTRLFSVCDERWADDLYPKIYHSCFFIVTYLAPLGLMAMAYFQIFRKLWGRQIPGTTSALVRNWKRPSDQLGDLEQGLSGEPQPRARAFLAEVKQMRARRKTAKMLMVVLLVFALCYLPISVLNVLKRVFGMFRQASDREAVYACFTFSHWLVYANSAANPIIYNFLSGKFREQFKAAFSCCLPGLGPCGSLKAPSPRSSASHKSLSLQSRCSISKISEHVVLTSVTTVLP
OX1R antag-2 = blocks the human orexin 1 receptor; O43613; CHO/OX1R cells, Fluo-8 calcium fluorescence, orexin A; inhibition, % at 5 µM; 330,000 tested, 0.43% active; AID 434989;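 active = inhibition above its plate's threshold, mean inhibition of all tested compounds on the plate plus 3 SD, cut at about 37% in these data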;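 note: 0% = orexin A challenge wells and 100% = SB-334867-A antagonist wells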
Rh123 counter = Rhodamine 123 counter-screen of mitochondrial pore hits; shares compounds with MPTP block; isolated mitochondria, membrane potential, Rhodamine 123 fluorescence; inhibition, % at 10 µM; 5,000 tested, 78% active; AID 624504; in the data active = inhibition above about 22%;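 note: 0% = DMSO vehicle and 100% = positive control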
MPTP abs DR = dose response confirmation of mitochondrial permeability transition pore inhibitors. shares compounds with MPTP block. isolated mitochondria swelling, absorbance. IC50, µM. 780 tested, 58% active. AID 651561; in the data active = IC50 below about 20 µM
MPTP cs DR = active in counter-screen for permeability transition pore inhibitors. AID 651564. shares compounds with MPTP block. isolated mitochondria counterscreen, fluorescence read-out. IC50, µM. 780 tested, 49% active; in the data active = IC50 below about 80 µM
Numbers without * were called inactive; i = inactive; . = not tested or not shown. Only some compounds are listed: those with a hit (about 3.8% of all), similar ones and a draw of the others.

SMILES	GPR7 antag	CHO parental Ca	MPTP block	OX1R antag-1	OX1R antag-2	Rh123 counter	others
O=C(CCN1CCN(c2ccccc2F)CC1)c1ccc(Br)cc1	-12	-16	112*	10	5	6	MPTP abs DR=i;MPTP cs DR=53*
Cc1ccccc1NC(=O)c1sc(NC(=O)COc2ccccc2)c(C#N)c1C	-3	-6	54*	9	-3	75*
CCCCC(=O)NC(c1ccc([N+](=O)[O-])cc1)c1c(O)ccc2ccccc12 (configuration not stated)	-5	10	69*	41	-7	79*
O=c1[nH]c2ccccc2[nH]c1=O	-7	-6	2	22	-3	.
Cc1ccc2c(c1)n([O-])c1c([n+]2=O)CCCC1	-14	-1	1	29	-9	.
CC(=O)N1CCN(S(=O)(=O)c2cccc(C(=O)OCc3ccc(C(C)(C)C)cc3)c2)CC1	.	.	90*	.	.	90*
CN1/C(=C/C(=O)COC(=O)CN2C(=O)C3CC=CCC3C2=O)C(C)(C)c2ccccc21 (configuration not stated)	.	.	0	.	.	.
O=C(CSC(=S)N1CCCC1)N1CCN(S(=O)(=O)c2cccc([N+](=O)[O-])c2)CC1	5	-10	0	28	-15	.
Cc1noc(C)c1CN1C(=O)c2cccc([N+](=O)[O-])c2C1=O	-18	-2	-2	25	-16	.
CC(=O)c1c(C)[nH]c(C(=O)Nc2nc(-c3ccccc3)c(C)s2)c1C	1	-10	79*	6	-4	55*
O=[N+]([O-])c1cccnc1Nc1ccc(Cl)cc1	.	.	1	.	.	.
N#Cc1cccc(C#N)c1Oc1ccc(S(=O)(=O)Nc2ccccc2)cc1	21	3	54*	18	-4	15	MPTP abs DR=i;MPTP cs DR=30*
COc1ccc(NC(=O)Nc2ccc3c(c2)N(C)C(=O)CS3)cc1OC	-1	11	-1	21	-6	.
CC(=O)c1c(C)[nH]c(C(=O)COC(=O)COc2ccccc2F)c1C	.	-17	-1	10	-7	.
Cc1ccc(N2C(=O)c3ccccc3C2C(=O)c2cc(C)ccc2O)cc1 (configuration not stated)	5	-14	67*	47	-15	71*
O=C(Nc1ccc(Cl)cc1)C1=Cc2ccccc2OC1	-5	-14	89*	28	-10	108*
Oc1ccc(Br)cc1-c1cc(-c2ccccc2Cl)[nH]n1	-10	8	74*	8	5	59*
CCC(CO)NCc1ccc(OCC(=O)Nc2cccc(C(F)(F)F)c2)c(OC)c1 (configuration not stated)	6	-4	58*	7	-10	-14	MPTP abs DR=17*;MPTP cs DR=>80
O=C1C(Cl)=C(Nc2ccccc2O)C(=O)N1CCc1ccccc1	-7	-11	61*	17	-14	60*
O=S(=O)(c1ccc(Cl)cc1)n1cccn1	5	12	-2	14	10	.
O=C1NC[C@@H](CCCCN2C[C@H](Cc3ccc(O)cc3)N(Cc3ccccc3)C(=O)C2=O)N(CCc2ccc(O)cc2)C1=O	.	.	-1	.	.	.
CSCCC(C(=O)NC1CCCC1)n1c(C2CCCC2)nc2ccccc21 (configuration not stated)	.	.	7	.	.	.
CCc1n[nH]c(=S)n1/N=C/c1cc(Br)c(OC)cc1OC	-5	-18	0	20	-41	.
C=CC(=O)Nc1cccc(N(C)c2ccnc(Nc3ccc(N4CCN(C)CC4)cc3)n2)c1	.	.	102*	.	.	93*
CNC(=O)c1c(NC(=O)c2cc(-c3cc(C)c(C)cc3O)n[nH]2)sc2c1CCCC2	2	-2	.	11	-13	.
CCCCCc1ccc(S(=O)(=O)NCCc2ccncc2)cc1	6	-18	63*	9	8	83*
O=C(Nc1ccc(Br)cc1)c1cccc(S(=O)(=O)Nc2cnc3ccccc3c2)c1	9	42*	108*	54	5	74*
Cc1ccc(NC(=O)c2cc(C)nc3ccccc23)cc1	-11	-11	0	2	-12	.
Cc1ccc(OCCNS(=O)(=O)c2ccc(N3CCCC3=O)cc2)cc1C	-3	9	104*	35*	34	92*

Source: PubChem (several laboratories)
